Article PMC10061536 (ACS Omega, 2023)

Columns and labels:
[1] = test system: α-amylase; assay: α-Amylase inhibition assay; format: biochemical; settings: for IC50: read-out: IC50 ± SEM, α-amylase inhibition
[2] = molecular target: Bovine serum albumin (BSA)-glucose model (Bos taurus, UniProt P02769); assay: In vitro anti-glycation assay, BSA-glucose model; format: biochemical; settings: for inhibition at 100 ppm / inhibition at 200 ppm / inhibition at 400 ppm / inhibition at 600 ppm / inhibition at 800 ppm / inhibition at 1000 ppm: read-out: % age antiglycation inhibition
Procedure, shortened: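 Glycation is read by measuring the fluorescence of glycated products on a spectrofluorometer.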

[3] = DPPH radical scavenging assay; settings: for IC50: read-out: IC50 (mM ± SEM), DPPH scavenged by 50%; for percentage antioxidant potential: at tested concentrations, IC50 not calculated
Procedure, shortened: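 Radical scavenging of DPPH by the test compound, with ascorbic acid as the reference.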

Sequence of Bovine serum albumin (BSA)-glucose model (P02769 25-607): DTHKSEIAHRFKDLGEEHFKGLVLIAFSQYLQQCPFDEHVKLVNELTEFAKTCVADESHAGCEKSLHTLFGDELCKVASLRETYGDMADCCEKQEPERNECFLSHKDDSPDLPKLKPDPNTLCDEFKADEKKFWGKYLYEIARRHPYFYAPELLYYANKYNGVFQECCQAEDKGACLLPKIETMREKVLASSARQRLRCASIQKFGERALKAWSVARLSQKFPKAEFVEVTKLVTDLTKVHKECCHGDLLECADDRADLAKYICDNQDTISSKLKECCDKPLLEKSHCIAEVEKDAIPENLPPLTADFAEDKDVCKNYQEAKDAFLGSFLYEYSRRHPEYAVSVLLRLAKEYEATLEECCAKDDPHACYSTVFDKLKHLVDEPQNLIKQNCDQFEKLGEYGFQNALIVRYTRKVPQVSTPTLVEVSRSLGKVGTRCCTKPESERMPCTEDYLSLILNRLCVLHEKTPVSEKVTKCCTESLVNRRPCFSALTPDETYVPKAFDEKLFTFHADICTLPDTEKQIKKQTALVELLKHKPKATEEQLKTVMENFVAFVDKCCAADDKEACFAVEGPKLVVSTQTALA

% age α-amylase inhibition ([1]; 1 μM) [%] | % age α-amylase inhibition ([1]; 5 μM) [%] | % age α-amylase inhibition ([1]; 10 μM) [%] | IC50 [1] [µM] | inhibition at 100 ppm [2] [%] | inhibition at 200 ppm [2] [%] | inhibition at 400 ppm [2] [%] | inhibition at 600 ppm [2] [%] | inhibition at 800 ppm [2] [%] | inhibition at 1000 ppm [2] [%] | IC50 [3] [mM] | IC50 [2] [µM] | Compound | % age antioxidant potential ([3]; 3 mM) [%] | % age antioxidant potential ([3]; 6 mM) [%] | % age antioxidant potential ([3]; 9 mM) [%] | % age antioxidant potential ([3]; 12 mM) [%] | % age antioxidant potential ([3]; 15 mM) [%] | percentage antioxidant potential [3]
31.95 | 51.54 | 62.71 | 6.87 ± 0.01 | 81.2 | 84.6 | 85.2 | 86.2 | 86.8 | 87.5 | 11.3 ± 0.14 | – | Cc1ccc(C=NNc2nc(-c3ccc(F)cc3)cs2)c(Br)c1 [3b, 2-(2-(2-Bromo-4-methylbenzylidene)hydrazinyl)-4-(4-fluorophenyl)thiazole] | 8.77 | 23.69 | 36.38 | 53.65 | 69.82 | –
30.03 | 45.41 | 58.12 | 7.52 ± 0.05 | 67.6 | 68.9 | 69.7 | 75.7 | 77.9 | 81.6 | 11.4 ± 0.12 | – | CC(CCc1ccccc1)=NNc1nc(-c2ccc(F)cc2)cs1 [3c, 4-(4-Fluorophenyl)-2-(2-(4-phenylbutan-2-ylidene)hydrazinyl)thiazole] | 0.00 | 11.13 | 34.28 | 57.51 | 73.34 | –
34.92 | 51.68 | 62.28 | 6.88 ± 0.16 | 84.1 | 86.7 | 87.3 | 88 | 90.4 | 91.3 | – | – | CC(=NNc1nc(-c2ccc(F)cc2)cs1)c1cccc(Br)c1 [3f, 2-(2-(1-(3-Bromophenyl)ethylidene)hydrazinyl)-4-(4-fluorophenyl)thiazole] | 0.00 | 0.00 | 19.48 | 28.70 | 40.73 | less than 50%
51.64 | 64.48 | 71.83 | 5.77 ± 0.05 | 79.3 | 81 | 82.1 | 83 | 85.8 | 87.8 | 13.86 ± 0.04 | – | Fc1ccc(-c2csc(NN=Cc3cccs3)n2)cc1 [3n, 4-(4-Fluorophenyl)-2-(2-(thiophen-2-ylmethylene)hydrazinyl)thiazole] | 0.00 | 12.72 | 30.39 | 45.47 | 59.36 | –
53.42 | 66.81 | 74.77 | – | – | – | – | – | – | – | – | – | C[C@H]1O[C@H](O[C@H]2[C@H](O)[C@@H](O)[C@@H](O[C@H]3[C@H](O)[C@@H](O)C(O)O[C@@H]3CO)O[C@@H]2CO)[C@H](O)[C@@H](O)[C@@H]1N[C@H]1C=C(CO)[C@@H](O)[C@H](O)[C@H]1O (stereo partly shown) [acarbose, reference compound] | – | – | – | – | – | –
30.06 | 41.20 | 57.45 | 7.77 ± 0.01 | 68.7 | 69.7 | 70.7 | 71.8 | 72.8 | 73.7 | – | – | Cc1ccc(C=NNc2nc(-c3ccc(F)cc3)cs2)o1 [3e, 4-(4-Fluorophenyl)-2-(2-((5-methylfuran-2-yl)methylene)hydrazinyl)thiazole] | 0.00 | 8.26 | 19.32 | 44.74 | 49.04 | less than 50%
47.84 | 57.72 | 70.90 | 6.03 ± 0.04 | 87.4 | 87.9 | 88.8 | 89.2 | 90 | 91.6 | – | – | Fc1ccc(-c2csc(NN=Cc3ccccc3C(F)(F)F)n2)cc1 [3k, 4-(4-Fluorophenyl)-2-(2-(2-(trifluoromethyl)benzylidene)hydrazinyl)thiazole] | 0.00 | 14.08 | 21.05 | 30.92 | 48.28 | less than 50%
42.76 | 52.79 | 63.94 | 6.66 ± 0.13 | 76.8 | 78.8 | 82.5 | 84 | 86.1 | 88.8 | – | – | Fc1ccc(-c2csc(NN=Cc3ccc[nH]3)n2)cc1 [3m, 2-(2-((1H-Pyrrol-2-yl)methylene)hydrazinyl)-4-(4-fluorophenyl)thiazole] | 0.00 | 0.00 | 0.00 | 15.13 | 31.05 | less than 50%
38.00 | 49.56 | 62.75 | 6.9 ± 0.23 | 24.3 | 34.6 | 48.8 | 54.3 | 66.6 | 74.6 | – | 1770 | CC(=NNc1nc(-c2ccc(F)cc2)cs1)c1ccc(F)cc1 [3g, 4-(4-Fluorophenyl)-2-(2-(1-(4-fluorophenyl)ethylidene)hydrazinyl)thiazole] | 0.00 | 0.00 | 0.00 | 0.00 | 8.45 | less than 50%
55.89 | 69.05 | 82.47 | 5.14 ± 0.03 | 50.9 | 56.5 | 65.5 | 68.4 | 69 | 70.7 | – | – | Oc1ccc(Cl)cc1C=NNc1nc(-c2ccc(F)cc2)cs1 [3h, 4-Chloro-2-((2-(4-(4-fluorophenyl)thiazol-2-yl)hydrazinylidene)methyl)phenol] | 0.00 | 0.00 | 0.00 | 8.78 | 23.25 | less than 50%
29.58 | 42.23 | 54.03 | 8.07 ± 0.12 | 52.3 | 61.5 | 66.5 | 70.3 | 76.2 | 79.2 | 8.33 ± 0.08 | – | CCOc1ccccc1C=NNc1nc(-c2ccc(F)cc2)cs1 [3j, 2-(2-(2-Ethoxybenzylidene)hydrazinyl)-4-(4-fluorophenyl)thiazole] | 18.18 | 45.90 | 62.07 | 75.45 | 78.51 | –
37.06 | 49.08 | 61.72 | 7 ± 0.13 | 79.9 | 81.8 | 83 | 84.6 | 86.2 | 87.1 | 12.94 ± 0.01 | – | COc1c(F)cccc1C=NNc1nc(-c2ccc(F)cc2)cs1 [3l, 2-(2-(3-Fluoro-2-methoxybenzylidene)hydrazinyl)-4-(4-fluorophenyl)thiazole] | 0.00 | 15.62 | 32.06 | 46.14 | 65.18 | –
– | – | – | – | – | – | – | – | – | – | 7.18 ± 0.01 | – | O=C1O[C@H]([C@@H](O)CO)C(O)=C1O [ascorbic acid, reference compound] | 52.34 | 61.01 | 74.41 | 81.85 | 84.92 | –

Compound | % age α-amylase inhibition ([1]; 1 μM) [%] | % age α-amylase inhibition ([1]; 5 μM) [%] | % age α-amylase inhibition ([1]; 10 μM) [%] | IC50 [1] [µM] | inhibition at 100 ppm [2] [%] | inhibition at 200 ppm [2] [%] | inhibition at 400 ppm [2] [%] | inhibition at 600 ppm [2] [%] | inhibition at 800 ppm [2] [%] | inhibition at 1000 ppm [2] [%] | IC50 [3] [mM] | IC50 [2] [µM] | % age antioxidant potential ([3]; 3 mM) [%] | % age antioxidant potential ([3]; 6 mM) [%] | % age antioxidant potential ([3]; 9 mM) [%] | % age antioxidant potential ([3]; 12 mM) [%] | % age antioxidant potential ([3]; 15 mM) [%] | percentage antioxidant potential [3]
COc1cc(Br)c(C=NNc2nc(-c3ccc(F)cc3)cs2)cc1OC [3a, 2-(2-(2-Bromo-4,5-dimethoxybenzylidene)hydrazinyl)-4-(4-fluorophenyl)thiazole] | 35.96 | 51.11 | 69.11 | 6.41 ± 0.09 | 80.9 | 82.1 | 84.8 | 85.9 | 87 | 89.9 | 12.39 ± 0.1 | – | 0.00 | 18.82 | 32.72 | 47.58 | 67.95 | –
